# Sampled rows, rich in hits. Any-hit rate of the full collection: about 2.2%.
# IMP-1 inh – IMP-1 metallo-beta-lactamase inhibitors, primary screen, biochemical, epi-absorbance readout, Pseudomonas aeruginosa enzyme; 290,000 tested, 0.45% active; inhibition, % at 5.6 µM; purified IMP-1, nitrocefin hydrolysis, epi-absorbance fluorescence; AID 1556, 2009; metallo-beta-lactamase IMP-1 (Pseudomonas aeruginosa);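 active means inhibition above the mean plus 3 SD of all compounds in the same screening run, cut at about 4.5% in these data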
#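 System – purified recombinant IMP-1 beta-lactamase · Input – IMP-1 dispensed at 0.2 nM · Timing – 15 min preincubation plus 25 min reaction at 25 °C · Signal – Epi-absorbance fluorescence, 480 nm excitation, 530 nm emission · Measure – percent IMP-1 inhibition derived from blank-referenced optical density · Controls – Enzyme-plus-DMSO low control, enzyme-free DMSO high control · Replication – singlicate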
# MEX-5 binding – MEX-5 zinc finger RNA-binding disruptors – biochemical, C. elegans, fluorescence polarization, MLPCN library, primary screen. MEX-5/FITC-TCR2 RNA binding; active compounds read low. activity score (negative = inhibition of binding), % at 10 µM. 300,000 tested, 0.38% active. AID 1832, 2009;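 active means inhibition past about -25% in most replicates, and total fluorescence under double the plate's negative control median, limit read from the data; inconclusive means replicates evenly split on the limit, or fluorescence at least double controls; inactive means too little inhibition in most replicates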
# Target sequence (Q9XUB2 whole entry, looked up): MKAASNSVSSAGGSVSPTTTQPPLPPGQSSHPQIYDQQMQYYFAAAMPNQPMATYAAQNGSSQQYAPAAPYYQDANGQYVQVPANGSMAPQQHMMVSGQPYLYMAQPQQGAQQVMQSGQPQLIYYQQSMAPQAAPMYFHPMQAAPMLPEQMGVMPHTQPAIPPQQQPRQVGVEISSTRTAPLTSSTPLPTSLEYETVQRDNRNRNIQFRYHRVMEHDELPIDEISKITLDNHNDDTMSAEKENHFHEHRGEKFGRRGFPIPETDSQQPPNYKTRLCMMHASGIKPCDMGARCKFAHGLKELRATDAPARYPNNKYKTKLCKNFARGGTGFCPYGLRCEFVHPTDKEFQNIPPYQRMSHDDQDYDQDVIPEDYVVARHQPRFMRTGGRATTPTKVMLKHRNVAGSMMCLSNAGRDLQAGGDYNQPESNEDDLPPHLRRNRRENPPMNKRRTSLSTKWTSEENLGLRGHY
# VIM-2 inh – VIM-2 metallo-beta-lactamase inhibitors, primary screen, biochemical, epi-absorbance readout, Pseudomonas aeruginosa enzyme; purified VIM-2, nitrocefin hydrolysis, epi-absorbance fluorescence; inhibition, % at 5.6 µM; 290,000 tested, 0.89% active; AID 1527, 2009;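 active means inhibition above the mean of all tested compounds plus 3 SD, cutoff set per screening run, cut at about 7.5% in these data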;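 further: red hydrolysis product quenches plate fluorescence so inhibitors raise well fluorescence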
# GLD-1 RNA inh – GLD-1/TGE RNA complex disruptors, primary screen, biochemical, fluorescence polarization. inhibition, % at 5.96 µM. 320,000 tested, 0.44% active. Female germline-specific tumor suppressor gld-1 (Caenorhabditis elegans), Q17339. purified GLD-1 + fluorescein TGE RNA;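 active means percent inhibition above a per-plate cutoff, the plate mean of test compounds plus 3 SD, cut at about 30% in these data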
# Bcl-xL primary – inhibitors of human Bcl-xL, primary screen, biochemical, fluorescence polarization, HTS; GST-Bcl-xL / FITC-Bim BH3 peptide fluorescence polarization; inhibition, % at 10.9 µM; 320,000 tested, 0.7% active;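 active means inhibition above the mean of all tested compounds plus 3 SD, cutoff set per campaign, cut at about 30% in these data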;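 further: inhibitors lower millipolarization by displacing the labeled peptide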
# EBV gp42 inh – Epstein-Barr virus gp42 inhibitors, primary screen, biochemical, uHTS, fluorescence polarization; Glycoprotein 42 (Epstein-Barr virus (strain AG876)), Q1HVG2; Fluorescence polarization binding assay, mP read-out; inhibition, % (tested at 21.74 µM); 220,000 tested, 0.42% active; in the data active means inhibition above about 50%
# Numbers stand for hits; . = inactive; ? = inconclusive; / = not tested or not shown; + = active, no number.
SMILES,IMP-1 inh,MEX-5 binding,VIM-2 inh,GLD-1 RNA inh,Bcl-xL primary,EBV gp42 inh
CC(=O)c1cccc(N(C(=O)Cn2nnc3ccccc32)C(C(=O)NC2CCCCC2)c2cn(C)nc2C)c1 (stereo not drawn),.,.,.,.,.,.
CC(C)CCNC(=O)COc1ccc2c3c(c(=O)oc2c1)CCC3,.,.,.,.,.,.
O=C(CSC(=S)N1CCCC1)N1CCN(S(=O)(=O)c2ccccc2F)CC1,/,.,/,.,.,/
O=C(C[C@@H]1C/C=C/CC[C@@H](Cc2ccc(F)cc2)C(=O)O[C@@H](c2ccccc2)CNC1=O)NCCO,/,/,/,.,/,/
O=C(c1ccco1)N1CCN(Cc2nc3ccccc3[nH]2)CC1,/,/,/,.,/,/
CC1CCN(Cc2c(O)ccc3c2O/C(=C\c2ccco2)C3=O)CC1,.,?,.,68,123,.
CC(NC(=O)Cc1ccc(-c2ccccc2)cc1)c1ccccc1 (stereo not drawn),5.0,.,.,.,.,.
CN1C(=O)c2ccccc2NC(=O)[C@]12O[C@@H]2c1cccc(O)c1,/,-44,/,.,62,.
CCOC(=O)C1CCCN(C(=O)C2c3ccccc3Oc3ccccc32)C1 (stereo not drawn),.,.,.,189,+,.
O=C(NCc1c[nH]c2ccccc12)c1ccccc1,/,.,/,.,.,/
CN(CCC#N)C(=O)COC(=O)c1c2c(nc3ccccc13)/C(=C/c1ccco1)CC2,.,.,.,.,44,95
CN(C)CCN(C(=O)c1cccc2ccccc12)c1nc2cc3c(cc2s1)OCO3,.,.,.,.,.,/
CC(=O)N(c1nnc(-c2ccc(C)cc2)s1)C1CCCC1,.,.,.,.,.,/
O=c1cc(-c2ccccc2)nc2c(-c3ccccc3)c(C(F)(F)F)[nH]n12,.,.,.,.,.,59.9
CCCCOc1[nH]c2nc(-c3ccco3)n(Cc3ccco3)c(=N)c2c1C#N,.,.,.,107.5,139.6,55.4
Cn1c2ccc(F)cc2c2nc3ccccc3nc21,.,.,7.9,.,.,/
S=c1nc(C2CCCCC2)[nH]c2ccccc12,.,.,.,.,.,.
COc1ccc(CNC(=O)C(C#N)c2nc3ccccc3nc2N2CCN(C)CC2)cc1 (stereo not drawn),.,.,.,.,.,.
COC(=O)c1ccccc1NC(=O)CCS(=O)(=O)c1ccc(Br)cc1,34.9,.,.,/,/,75.5
COc1cc2c(cc1/C=C/C(=O)O)OC(C)C2 (stereo not drawn),9.2,.,.,.,.,.
CC(C)SCC(=O)Nc1ncc2c(n1)-c1ccccc1CC2,.,.,.,.,35,.
O=C(NCCCn1ccnc1)c1cc(-c2ccncc2)nc2ccccc12,.,.,11,.,.,.
CCCCCCc1cc2cc(C(=O)OCC)c(=O)oc2cc1O,.,.,.,.,.,.
O=C(NNC(=O)c1ccc([N+](=O)[O-])cc1C(=O)O)c1ccncc1,.,.,.,.,.,/
CCN1C(=O)/C(=C2/C=Cc3ccccc3N2C)OC1=S,.,-28,.,.,.,.
CCOP(=O)(OCC)c1ccc2ccc3ccccc3c(=O)c2c1,/,/,/,.,/,/
O=C(CN1C(=O)/C(=C/c2ccco2)SC1=S)Nc1ccc(O)c(C(=O)O)c1,.,.,.,.,34,/
O=[N+]([O-])c1c(NCCO)cc(N2CCC3(CC2)OCCO3)c2nonc12,.,.,.,.,.,.
N#Cc1ccsc1NC(=O)C1CCN(S(=O)(=O)c2cccs2)CC1,/,.,/,.,.,/
Cc1cccc[n+]1C1C(c2ccccc2)C(C#N)=C(C(=C=[N-])C#N)NC1(O)C1CC1 (stereo not drawn),.,.,.,.,43.6,.

# From PubChem BioAssay
